According to ChEMBL document CHEMBL1127604 (J Med Chem, 1994):

Columns and labels:
[1] = target: T1, 5-hydroxytryptamine receptor 1D (Rattus norvegicus, UniProt P28565); assay: Binding affinity was measured against serotonin 5-hydroxytryptamine 1D receptor
How it was run: (§1)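 Radioligand binding at 5-HT1A and 5-HT1D receptors, run by the group's earlier published protocol. Each value is the arithmetic mean of at least three independent determinations.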

[2] = target: T2, 5-hydroxytryptamine receptor 1A (Rattus norvegicus, UniProt P19327); assay: Inhibition of forskolin stimulated adenylate cyclase at 5-hydroxytryptamine 1A receptor; type: functional
T2 sequence (P19327 whole entry): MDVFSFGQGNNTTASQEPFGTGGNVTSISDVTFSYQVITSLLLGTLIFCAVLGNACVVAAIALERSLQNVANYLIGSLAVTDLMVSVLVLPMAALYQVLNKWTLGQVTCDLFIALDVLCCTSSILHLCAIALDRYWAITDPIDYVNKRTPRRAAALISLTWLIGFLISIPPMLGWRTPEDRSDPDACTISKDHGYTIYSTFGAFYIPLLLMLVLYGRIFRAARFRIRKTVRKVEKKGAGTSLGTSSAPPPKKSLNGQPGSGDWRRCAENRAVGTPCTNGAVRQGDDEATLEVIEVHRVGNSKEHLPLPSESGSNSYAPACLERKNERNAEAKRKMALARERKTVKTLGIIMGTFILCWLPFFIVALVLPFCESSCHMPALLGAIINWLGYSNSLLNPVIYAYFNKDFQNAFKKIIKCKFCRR

[3] = target: T1, 5-hydroxytryptamine receptor 1D; assay: Inhibition of forskolin stimulated adenylate cyclase at 5-hydroxytryptamine 1D receptor; type: functional
[4] = Selectivity value is the ratio between IC50 values of 5-HT1A and 5-HT1D receptors
[5] = target: T2, 5-hydroxytryptamine receptor 1A; assay: Binding affinity was measured against serotonin 5-hydroxytryptamine 1A receptor; how it was run: as §1
[6] = Selectivity value is the ratio between EC50 values of 5-HT1A and 5-HT1D receptors

T1 sequence (P28565 whole entry): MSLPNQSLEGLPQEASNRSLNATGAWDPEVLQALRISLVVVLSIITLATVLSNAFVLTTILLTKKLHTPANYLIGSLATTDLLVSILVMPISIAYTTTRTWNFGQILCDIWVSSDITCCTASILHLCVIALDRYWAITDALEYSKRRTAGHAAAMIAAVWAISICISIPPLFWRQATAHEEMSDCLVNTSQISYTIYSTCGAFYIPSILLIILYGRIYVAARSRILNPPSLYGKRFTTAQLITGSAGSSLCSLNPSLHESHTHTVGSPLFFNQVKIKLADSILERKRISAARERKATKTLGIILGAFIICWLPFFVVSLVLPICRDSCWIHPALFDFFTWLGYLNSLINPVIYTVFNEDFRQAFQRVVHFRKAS

`CN1CCC[C@@H]1Cc1c[nH]c2ccc(Nc3ncccc3[N+](=O)[O-])cc12` showed an IC50 [1] of 3.1 nM, an EC50 [2] of 47 nM and an EC50 [3] of 1.3 nM. It also gave a Selectivity [4] of 11, an IC50 [5] of 33 nM and a Selectivity [6] of 36.
Work on `CNS(=O)(=O)Cc1ccc2[nH]cc(CCN(C)C)c2c1` yielded an EC50 [2] of 1300 nM and an IC50 [5] of 640 nM.
In the case of `CN(C)CCc1c[nH]c2ccc(Nc3ncccc3[N+](=O)[O-])cc12`, the IC50 [1] is reported as 10 nM, the EC50 [2] is reported as 170 nM and the EC50 [3] is reported as 2 nM. For the same compound, the Selectivity [4] was 7, the IC50 [5] was 73 nM and the Selectivity [6] was 85.
Compound `CN1CCC(c2c[nH]c3ccc(Nc4ncccc4[N+](=O)[O-])cc23)C1` (stereo unspecified) has an IC50 [1] of 15 nM, an EC50 [2] of 885 nM and an EC50 [3] of 2 nM. The Selectivity [4] was 21, the IC50 [5] was 320 nM and the Selectivity [6] was 440.
Compound `O=[N+]([O-])c1cccnc1Nc1ccc2[nH]cc(C[C@H]3CCCN3)c2c1` has an IC50 [1] of 6.2 nM, an EC50 [2] of 220 nM and an EC50 [3] of 1.3 nM. It also gave a Selectivity [4] of 19, an IC50 [5] of 120 nM and a Selectivity [6] of 170.
